What was measured:
[1] = target: Protein kinase C delta type (Homo sapiens, UniProt Q05655); experiment: Activation of PKCdelta (unknown origin) after 40 mins
Method in brief: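 In vitro PKCδ phosphorylation of a PKC peptide substrate, with 0.05 mg/mL phosphatidylserine and no diacylglycerol. Compounds were tested as a twelve-point semilog dilution series starting at 10 µM. The reaction was started with ATP and run 40 min at room temperature.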

[2] = Immunostimulatory activity in polymorphonuclear leukocytes (unknown origin) assessed as induction of oxidative burst after 40 mins by fluorescence assay relative to ingenol 3-angelate; format: functional
Method in brief: (§1)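 PMN were isolated from fresh buffy coats. Cells were incubated 40 min at ambient temperature with titrated compound (top concentration 10 µM) pre-mixed with hydroethidine. Respiratory burst was read as fluorescence at ex 485/em 579 nm. EC50 is the concentration giving 50% of the maximum effect of ingenol 3-angelate; Emax is the maximal response relative to it.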

[3] = tested on: Keratinocyte; experiment: Induction of proimflammatory activity in human primary epidermal keratinocytes assessed as TNFalpha release after 6 hrs; format: functional, cell-based
Method in brief: (§2)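 Adult log-phase primary epidermal keratinocytes were seeded at 10,000 cells/well. Cells were incubated with titrated compound for 6 h at 37 °C in 5% CO2. Secreted TNFα was measured by Meso Scale 4-spot cytokine plates. EC50 and Emax were referenced to the maximal response of ingenol 3-angelate.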

[4] = Immunostimulatory activity in polymorphonuclear leukocytes (unknown origin) assessed as induction of oxidative burst after 40 mins by fluorescence assay; format: functional, cell-based; method in brief: as §1
[5] = tested on: Keratinocyte; experiment: Induction of proimflammatory activity in human primary epidermal keratinocytes assessed as IL-8 release after 6 hrs; format: functional, cell-based
Method in brief: as §2, with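 “IL8” for “TNFα”, “plates or by HTRF.” for “plates.”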

[6] = tested on: Keratinocyte; experiment: Induction of proimflammatory activity in human primary epidermal keratinocytes assessed as TNFalpha release after 6 hrs relative to ingenol 3-angelate; format: functional; method in brief: as §2
[7] = Chemical stability of the compound in aqueous buffer with less than 30% organic solvent assessed as compound recovery at pH 7.4 measured over 16 hrs by HPLC analysis; format: physicochemical; details: read-out: Drug recovery
Method in brief: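 A DMSO stock was diluted into pre-heated (37 °C) aqueous buffer pH 7.4 to ≤30% v/v organic content. The solution was held at 37 °C in the HPLC autosampler and injected within 5 min, then repeatedly over 16 h. Recovery was taken from the decrease in compound peak area, with UV detection normally at 270 nm.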

[8] = tested on: HeLa; experiment: Induction of necrosis in human HeLa cells assessed as remaining metabolic activity after 30 mins by resazurin dye-based assay; format: functional; details: 0.5 h, read-out: LC50 (the source's name)
Method in brief: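 HeLa cells were exposed to increasing concentrations up to 400 µM for 30 min at 37 °C. Metabolic activity was then measured with a resazurin-based dye (PrestoBlue). LC50 is the concentration giving 50% loss of metabolic activity.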

[9] = tested on: Keratinocyte; experiment: Induction of proimflammatory activity in human primary epidermal keratinocytes assessed as IL-8 release after 6 hrs relative to ingenol 3-angelate; format: functional
Method in brief: as §2, with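 “IL8” for “TNFα”, “plates or by HTRF.” for “plates.”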

Chain of Protein kinase C delta type (Q05655 whole entry): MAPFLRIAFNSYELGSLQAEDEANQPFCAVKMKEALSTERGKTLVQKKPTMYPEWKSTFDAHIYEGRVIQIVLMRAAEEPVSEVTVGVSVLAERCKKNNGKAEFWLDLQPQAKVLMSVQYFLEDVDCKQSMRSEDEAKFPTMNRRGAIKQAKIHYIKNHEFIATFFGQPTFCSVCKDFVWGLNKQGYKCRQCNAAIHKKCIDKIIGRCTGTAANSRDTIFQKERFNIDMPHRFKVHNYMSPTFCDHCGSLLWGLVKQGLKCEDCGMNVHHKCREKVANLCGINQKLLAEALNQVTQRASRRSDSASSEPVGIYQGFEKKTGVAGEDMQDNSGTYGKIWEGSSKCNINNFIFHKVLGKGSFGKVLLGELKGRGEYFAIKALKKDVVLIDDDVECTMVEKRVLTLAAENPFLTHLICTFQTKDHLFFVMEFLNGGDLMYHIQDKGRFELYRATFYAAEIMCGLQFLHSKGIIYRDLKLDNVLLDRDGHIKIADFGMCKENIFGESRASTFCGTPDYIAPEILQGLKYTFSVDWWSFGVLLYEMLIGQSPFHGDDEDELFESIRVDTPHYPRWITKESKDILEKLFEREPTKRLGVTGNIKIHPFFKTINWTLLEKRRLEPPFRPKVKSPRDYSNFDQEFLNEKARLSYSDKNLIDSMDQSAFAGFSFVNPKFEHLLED

| Compound | EC50 [1] | Emax [2] | EC50 [3] | EC50 [4] | EC50 [5] | Emax [6] | remaining at 16 h [7] | CC50 [8] | Emax [9] |
| --- | --- | --- | --- | --- | --- | --- | --- | --- | --- |
| CC1=C[C@]23C(=O)[C@@H](C=C(CO)[C@@H](O)[C@]2(O)[C@H]1OC(=O)c1ccccc1Br)[C@H]1[C@@H](C[C@H]3C)C1(C)C | 3.8 nM | 99% | 8.2 nM | 4.3 nM | 2.3 nM | 96% | 44% | 141000 nM | 93% |
| CC1=C[C@]23C(=O)[C@@H](C=C(CO)[C@@H](O)[C@]2(O)[C@H]1OC(=O)c1ccccc1-c1ccccc1)[C@H]1[C@@H](C[C@H]3C)C1(C)C | 3.3 nM | 105% | 1.6 nM | 16 nM | 1.5 nM | 91% | 77% | 77000 nM | 87% |
| CC1=C[C@]23C(=O)[C@@H](C=C(CO)[C@@H](O)[C@]2(O)[C@H]1OC(=O)c1ccccc1Oc1ccccc1)[C@H]1[C@@H](C[C@H]3C)C1(C)C | 13.1 nM | 98% | 1.4 nM | 9.4 nM | 1.1 nM | 86% | 80% | 83000 nM | 87% |
| CC1=C[C@]23C(=O)[C@@H](C=C(CO)[C@@H](O)[C@]2(O)[C@H]1OC(=O)c1ccccc1Nc1ccccc1)[C@H]1[C@@H](C[C@H]3C)C1(C)C | 4.2 nM | 129% | 5 nM | 11 nM | 3.7 nM | 120% | 58% | 307000 nM | 103% |
| CNc1ccccc1C(=O)O[C@H]1C(C)=C[C@]23C(=O)[C@@H](C=C(CO)[C@@H](O)[C@]12O)[C@H]1[C@@H](C[C@H]3C)C1(C)C | 2.5 nM | 113% | 1 nM | 6.7 nM | 0.79 nM | 134% | 68% | 95000 nM | 99% |
| CC1=C[C@]23C(=O)[C@@H](C=C(CO)[C@@H](O)[C@]2(O)[C@H]1OC(=O)c1c(C)cccc1C)[C@H]1[C@@H](C[C@H]3C)C1(C)C | 10.8 nM | 123% | 83 nM | 13 nM | 62 nM | 61% | > 95% | 97000 nM | 66% |
| CC1=C[C@]23C(=O)[C@@H](C=C(CO)[C@@H](O)[C@]2(O)[C@H]1OC(=O)c1c(C)cccc1N)[C@H]1[C@@H](C[C@H]3C)C1(C)C | 8 nM | 117% | 12 nM | 8.6 nM | 8.2 nM | 108% | > 95% | 146000 nM | 118% |
| CC1=C[C@]23C(=O)[C@@H](C=C(CO)[C@@H](O)[C@]2(O)[C@H]1OC(=O)c1c(C)cccc1O)[C@H]1[C@@H](C[C@H]3C)C1(C)C | 13.4 nM | 125% | 98 nM | 9.4 nM | 71 nM | 156% | > 95% | 199000 nM | 105% |
